Columns and labels:
[1] = target: Serine/threonine-protein kinase MRCK alpha (Homo sapiens) (UniProt Q5VT25); assay: Competitive binding affinity to MRCKA (unknown origin) at 10 uM in presence of ATP relative to control
Summary of the method: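 In vitro ATP-site competition binding assay across a diverse panel of 128 kinases, with compound tested at a single concentration. Kinase selectivity scores (S15) were calculated from the panel profiles.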

[2] = target: MAP kinase-activated protein kinase 2 (Homo sapiens) (UniProt P49137); assay: Competitive binding affinity to MAPKAPK2 (unknown origin) at 10 uM in presence of ATP relative to control
[3] = target: Glycogen synthase kinase-3 alpha (Homo sapiens, UniProt P49840); assay: Competitive binding affinity to GSK3alpha (unknown origin) at 10 uM in presence of ATP relative to control
Summary of the method: (§1)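 In vitro ATP-site competition binding format, run as one member of a diverse 128-kinase profiling panel. Each compound was tested at a single concentration across the whole panel.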

[4] = system: Epidermal growth factor receptor (Homo sapiens), P00533 [L858R]; assay: Competitive binding affinity to EGFR L858R mutant (unknown origin) at 10 uM in presence of ATP relative to control
Summary of the method: (§2)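 In vitro ATP-site competition binding assay, part of profiling against a diverse panel of 128 kinases. Each compound was tested at a single concentration of 10 µM. Kinome selectivity was summarized as S15 selectivity scores.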

[5] = system: Epidermal growth factor receptor (Homo sapiens), P00533 [G719C]; assay: Competitive binding affinity to EGFR G719C mutant (unknown origin) at 10 uM in presence of ATP relative to control; summary of the method: as §2
[6] = target: Casein kinase I isoform gamma-3 (Homo sapiens) (UniProt Q9Y6M4); assay: Competitive binding affinity to CSNK1G3 (unknown origin) at 10 uM in presence of ATP relative to control
[7] = target: T1, Cyclin-dependent kinase 11A (Homo sapiens) (UniProt Q9UQ88); assay: Competitive binding affinity to CDC2L2 (unknown origin) at 10 uM in presence of ATP relative to control; summary of the method: as §1
T1 sequence (whole entry): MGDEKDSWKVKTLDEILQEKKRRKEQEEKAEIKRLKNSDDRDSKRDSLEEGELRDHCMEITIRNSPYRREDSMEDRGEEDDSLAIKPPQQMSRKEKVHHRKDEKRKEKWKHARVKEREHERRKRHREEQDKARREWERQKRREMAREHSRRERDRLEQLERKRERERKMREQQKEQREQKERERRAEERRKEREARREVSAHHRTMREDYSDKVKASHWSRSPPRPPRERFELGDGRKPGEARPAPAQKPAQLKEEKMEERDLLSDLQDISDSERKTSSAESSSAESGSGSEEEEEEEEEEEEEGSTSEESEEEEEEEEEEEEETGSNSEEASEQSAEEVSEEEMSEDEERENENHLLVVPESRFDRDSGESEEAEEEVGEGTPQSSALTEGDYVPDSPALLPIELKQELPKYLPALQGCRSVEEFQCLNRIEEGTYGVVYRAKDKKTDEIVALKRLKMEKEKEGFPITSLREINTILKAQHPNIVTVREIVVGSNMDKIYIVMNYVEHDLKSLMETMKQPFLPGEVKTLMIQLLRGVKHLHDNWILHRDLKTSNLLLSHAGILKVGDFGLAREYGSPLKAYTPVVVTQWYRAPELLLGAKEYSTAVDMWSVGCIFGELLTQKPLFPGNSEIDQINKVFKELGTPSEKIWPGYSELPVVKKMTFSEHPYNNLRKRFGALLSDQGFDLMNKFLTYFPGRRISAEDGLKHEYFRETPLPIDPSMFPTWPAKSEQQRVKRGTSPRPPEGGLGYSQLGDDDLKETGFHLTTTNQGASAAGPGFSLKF

[8] = target: RAC-beta serine/threonine-protein kinase (Homo sapiens) (UniProt P31751); assay: Competitive binding affinity to AKT2 (unknown origin) at 10 uM in presence of ATP relative to control
[9] = system: Tyrosine-protein kinase ABL1 (Homo sapiens), P00519 [H396P]; assay: Competitive binding affinity to ABL1 H396P mutant (unknown origin) at 10 uM in presence of ATP relative to control
[10] = target: Ribosomal protein S6 kinase alpha-6 (Homo sapiens) (UniProt Q9UK32); assay: Competitive binding affinity to RPS6KA6 kinase domain 1 (unknown origin) at 10 uM in presence of ATP relative to control
[11] = target: T2, Protein kinase C epsilon type (Homo sapiens) (UniProt Q02156); assay: Competitive binding affinity to PRKCE (unknown origin) at 10 uM in presence of ATP relative to control
T2 sequence (whole entry): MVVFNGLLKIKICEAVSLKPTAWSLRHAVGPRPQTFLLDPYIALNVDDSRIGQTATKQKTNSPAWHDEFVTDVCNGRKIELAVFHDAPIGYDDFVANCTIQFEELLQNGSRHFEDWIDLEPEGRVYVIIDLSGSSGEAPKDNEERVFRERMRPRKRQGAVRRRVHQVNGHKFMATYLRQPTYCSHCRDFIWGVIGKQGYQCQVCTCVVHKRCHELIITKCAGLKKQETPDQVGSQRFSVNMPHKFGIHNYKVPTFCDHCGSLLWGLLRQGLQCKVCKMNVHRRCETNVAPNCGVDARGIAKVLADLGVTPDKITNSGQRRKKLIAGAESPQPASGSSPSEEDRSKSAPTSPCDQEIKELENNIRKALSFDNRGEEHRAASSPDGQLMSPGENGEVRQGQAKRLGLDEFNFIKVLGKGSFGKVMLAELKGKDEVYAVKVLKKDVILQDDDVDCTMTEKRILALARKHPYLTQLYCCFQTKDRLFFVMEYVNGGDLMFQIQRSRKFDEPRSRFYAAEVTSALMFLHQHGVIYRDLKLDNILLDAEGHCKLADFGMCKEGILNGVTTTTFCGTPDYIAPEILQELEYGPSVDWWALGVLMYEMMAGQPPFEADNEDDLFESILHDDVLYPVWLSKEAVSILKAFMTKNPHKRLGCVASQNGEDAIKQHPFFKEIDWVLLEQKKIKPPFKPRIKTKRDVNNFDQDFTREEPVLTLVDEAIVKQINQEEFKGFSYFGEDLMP

[12] = target: Cyclin-dependent kinase 14 (Homo sapiens) (UniProt O94921); assay: Competitive binding affinity to PFTK1 (unknown origin) at 10 uM in presence of ATP relative to control

Chain of Casein kinase I isoform gamma-3 (Homo sapiens) (Q9Y6M4 whole entry, looked up, canonical isoform): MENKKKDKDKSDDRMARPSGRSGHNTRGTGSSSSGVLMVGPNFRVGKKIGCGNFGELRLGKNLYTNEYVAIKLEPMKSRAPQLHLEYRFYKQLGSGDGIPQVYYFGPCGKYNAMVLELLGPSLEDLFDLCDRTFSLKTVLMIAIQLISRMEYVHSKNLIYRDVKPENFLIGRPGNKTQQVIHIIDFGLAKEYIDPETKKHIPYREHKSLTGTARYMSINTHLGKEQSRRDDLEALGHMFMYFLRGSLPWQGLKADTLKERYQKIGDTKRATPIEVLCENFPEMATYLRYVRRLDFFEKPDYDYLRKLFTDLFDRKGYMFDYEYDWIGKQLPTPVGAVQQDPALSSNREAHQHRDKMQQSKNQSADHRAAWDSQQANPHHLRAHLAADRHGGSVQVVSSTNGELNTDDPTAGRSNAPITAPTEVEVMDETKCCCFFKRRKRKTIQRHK
Chain of Serine/threonine-protein kinase MRCK alpha (Homo sapiens) (Q5VT25 whole entry): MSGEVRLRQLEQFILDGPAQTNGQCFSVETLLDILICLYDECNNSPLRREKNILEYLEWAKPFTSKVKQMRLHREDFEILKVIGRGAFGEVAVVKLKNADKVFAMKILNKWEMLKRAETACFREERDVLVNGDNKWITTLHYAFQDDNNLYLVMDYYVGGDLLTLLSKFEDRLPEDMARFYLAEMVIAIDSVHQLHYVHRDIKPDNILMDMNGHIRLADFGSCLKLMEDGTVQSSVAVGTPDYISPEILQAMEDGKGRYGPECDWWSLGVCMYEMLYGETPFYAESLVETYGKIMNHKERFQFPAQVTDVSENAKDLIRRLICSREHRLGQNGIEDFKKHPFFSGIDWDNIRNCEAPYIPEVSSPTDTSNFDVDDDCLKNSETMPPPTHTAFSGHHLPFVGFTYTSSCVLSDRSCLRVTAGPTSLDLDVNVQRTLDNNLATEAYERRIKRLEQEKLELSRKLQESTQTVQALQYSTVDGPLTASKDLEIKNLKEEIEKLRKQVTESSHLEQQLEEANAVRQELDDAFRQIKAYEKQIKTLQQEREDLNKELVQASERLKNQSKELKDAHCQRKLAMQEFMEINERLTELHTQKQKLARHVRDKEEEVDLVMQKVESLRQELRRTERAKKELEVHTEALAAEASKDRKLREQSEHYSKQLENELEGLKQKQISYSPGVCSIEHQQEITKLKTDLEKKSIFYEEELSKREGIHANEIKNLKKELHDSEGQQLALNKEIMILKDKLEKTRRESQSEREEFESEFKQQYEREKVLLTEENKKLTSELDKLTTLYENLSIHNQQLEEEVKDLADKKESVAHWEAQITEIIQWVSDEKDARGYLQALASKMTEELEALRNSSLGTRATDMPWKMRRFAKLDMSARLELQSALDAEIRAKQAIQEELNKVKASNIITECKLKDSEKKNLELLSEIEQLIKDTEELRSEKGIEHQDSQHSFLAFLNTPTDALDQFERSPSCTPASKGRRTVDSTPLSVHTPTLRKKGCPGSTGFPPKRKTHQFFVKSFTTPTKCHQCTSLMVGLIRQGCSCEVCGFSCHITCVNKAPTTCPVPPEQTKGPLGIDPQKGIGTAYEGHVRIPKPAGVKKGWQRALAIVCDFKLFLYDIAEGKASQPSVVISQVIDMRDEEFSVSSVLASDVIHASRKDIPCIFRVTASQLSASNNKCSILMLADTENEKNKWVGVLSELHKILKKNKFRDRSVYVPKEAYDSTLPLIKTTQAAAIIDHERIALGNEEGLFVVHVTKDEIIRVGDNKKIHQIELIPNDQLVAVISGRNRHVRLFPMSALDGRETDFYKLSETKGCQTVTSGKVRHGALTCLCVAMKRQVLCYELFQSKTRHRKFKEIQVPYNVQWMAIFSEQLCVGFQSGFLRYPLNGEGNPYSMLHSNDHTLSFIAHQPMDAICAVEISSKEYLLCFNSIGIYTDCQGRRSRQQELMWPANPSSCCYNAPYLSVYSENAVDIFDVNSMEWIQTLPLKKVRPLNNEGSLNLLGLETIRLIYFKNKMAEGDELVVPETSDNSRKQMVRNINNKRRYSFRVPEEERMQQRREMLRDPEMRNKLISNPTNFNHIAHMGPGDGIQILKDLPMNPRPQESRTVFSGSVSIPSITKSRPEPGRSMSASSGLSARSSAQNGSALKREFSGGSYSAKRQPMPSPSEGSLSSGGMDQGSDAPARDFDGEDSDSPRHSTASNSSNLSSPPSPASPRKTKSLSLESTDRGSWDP
Chain of Epidermal growth factor receptor (Homo sapiens), P00533 [G719C] (P00533 whole entry G719C, canonical isoform): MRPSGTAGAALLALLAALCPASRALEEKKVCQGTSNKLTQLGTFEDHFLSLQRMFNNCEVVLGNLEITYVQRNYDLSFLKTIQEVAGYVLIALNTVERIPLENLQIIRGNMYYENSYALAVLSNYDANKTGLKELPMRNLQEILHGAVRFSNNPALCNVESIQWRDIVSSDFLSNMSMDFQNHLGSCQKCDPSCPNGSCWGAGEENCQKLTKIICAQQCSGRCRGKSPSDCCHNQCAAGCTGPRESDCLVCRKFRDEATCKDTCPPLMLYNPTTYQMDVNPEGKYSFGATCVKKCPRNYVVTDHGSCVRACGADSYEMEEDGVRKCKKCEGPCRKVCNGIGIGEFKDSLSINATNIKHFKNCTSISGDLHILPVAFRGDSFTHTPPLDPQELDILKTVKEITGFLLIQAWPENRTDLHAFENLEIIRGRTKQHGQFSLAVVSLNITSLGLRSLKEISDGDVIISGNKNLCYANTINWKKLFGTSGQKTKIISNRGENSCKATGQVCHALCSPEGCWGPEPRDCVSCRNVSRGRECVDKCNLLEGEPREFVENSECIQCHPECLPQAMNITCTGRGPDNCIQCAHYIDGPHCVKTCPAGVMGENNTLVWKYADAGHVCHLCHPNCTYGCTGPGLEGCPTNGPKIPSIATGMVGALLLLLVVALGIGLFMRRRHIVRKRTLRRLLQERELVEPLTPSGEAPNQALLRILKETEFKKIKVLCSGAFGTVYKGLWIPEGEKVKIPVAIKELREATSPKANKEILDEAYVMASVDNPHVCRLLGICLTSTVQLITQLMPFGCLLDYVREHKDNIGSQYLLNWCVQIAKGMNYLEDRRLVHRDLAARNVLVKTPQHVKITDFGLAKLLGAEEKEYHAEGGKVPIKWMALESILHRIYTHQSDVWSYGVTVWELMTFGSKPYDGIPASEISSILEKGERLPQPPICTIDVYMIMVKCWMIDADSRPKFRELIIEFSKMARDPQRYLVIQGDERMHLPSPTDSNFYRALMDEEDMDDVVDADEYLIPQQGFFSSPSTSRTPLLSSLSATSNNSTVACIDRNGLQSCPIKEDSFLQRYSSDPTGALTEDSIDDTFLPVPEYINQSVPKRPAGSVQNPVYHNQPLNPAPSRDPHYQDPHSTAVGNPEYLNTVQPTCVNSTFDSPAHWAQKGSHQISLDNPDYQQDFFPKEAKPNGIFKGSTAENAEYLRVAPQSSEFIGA
Chain of Epidermal growth factor receptor (Homo sapiens), P00533 [L858R] (P00533 whole entry L858R): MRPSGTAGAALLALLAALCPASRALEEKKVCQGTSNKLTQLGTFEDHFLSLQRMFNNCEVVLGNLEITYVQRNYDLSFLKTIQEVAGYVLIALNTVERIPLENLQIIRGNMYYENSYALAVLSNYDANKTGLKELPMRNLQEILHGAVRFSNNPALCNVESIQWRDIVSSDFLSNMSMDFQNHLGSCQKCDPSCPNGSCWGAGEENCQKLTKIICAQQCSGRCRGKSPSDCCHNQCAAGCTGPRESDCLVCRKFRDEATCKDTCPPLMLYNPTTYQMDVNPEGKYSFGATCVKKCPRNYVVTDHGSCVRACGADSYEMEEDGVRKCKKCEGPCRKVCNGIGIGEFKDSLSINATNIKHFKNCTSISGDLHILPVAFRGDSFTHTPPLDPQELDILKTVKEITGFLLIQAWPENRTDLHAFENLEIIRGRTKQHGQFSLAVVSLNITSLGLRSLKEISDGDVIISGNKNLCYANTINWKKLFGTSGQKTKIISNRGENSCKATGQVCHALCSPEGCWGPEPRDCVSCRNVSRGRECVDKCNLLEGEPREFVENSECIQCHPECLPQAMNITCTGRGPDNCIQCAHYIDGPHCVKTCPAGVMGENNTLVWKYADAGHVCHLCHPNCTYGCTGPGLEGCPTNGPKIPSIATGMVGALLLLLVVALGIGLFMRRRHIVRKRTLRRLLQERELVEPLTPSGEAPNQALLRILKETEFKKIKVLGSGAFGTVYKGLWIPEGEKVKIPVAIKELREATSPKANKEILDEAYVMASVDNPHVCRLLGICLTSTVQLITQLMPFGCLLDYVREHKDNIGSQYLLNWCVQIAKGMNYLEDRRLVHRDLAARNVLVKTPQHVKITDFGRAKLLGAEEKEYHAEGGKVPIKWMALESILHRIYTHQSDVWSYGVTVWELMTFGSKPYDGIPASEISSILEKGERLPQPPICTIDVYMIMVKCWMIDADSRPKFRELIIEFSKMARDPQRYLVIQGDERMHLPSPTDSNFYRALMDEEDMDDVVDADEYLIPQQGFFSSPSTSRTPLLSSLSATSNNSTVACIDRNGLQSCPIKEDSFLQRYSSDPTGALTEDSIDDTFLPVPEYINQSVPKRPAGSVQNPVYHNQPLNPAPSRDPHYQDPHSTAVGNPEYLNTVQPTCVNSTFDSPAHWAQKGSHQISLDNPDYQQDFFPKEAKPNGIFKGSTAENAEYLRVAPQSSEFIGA
Chain of MAP kinase-activated protein kinase 2 (Homo sapiens) (P49137 whole entry, looked up): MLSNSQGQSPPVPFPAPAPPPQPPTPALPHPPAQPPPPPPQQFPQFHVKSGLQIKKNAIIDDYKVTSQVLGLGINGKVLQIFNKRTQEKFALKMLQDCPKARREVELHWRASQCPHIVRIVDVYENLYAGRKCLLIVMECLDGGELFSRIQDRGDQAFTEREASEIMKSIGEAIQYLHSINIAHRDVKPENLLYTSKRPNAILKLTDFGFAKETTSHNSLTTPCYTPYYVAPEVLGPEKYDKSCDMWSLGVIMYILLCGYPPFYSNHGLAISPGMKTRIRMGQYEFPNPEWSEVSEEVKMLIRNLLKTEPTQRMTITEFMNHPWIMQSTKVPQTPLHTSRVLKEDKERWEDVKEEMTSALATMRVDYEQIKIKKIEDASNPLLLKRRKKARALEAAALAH

| inhibition [1] [%] | inhibition [2] [%] | inhibition [3] [%] | inhibition [4] [%] | inhibition [5] [%] | inhibition [6] [%] | inhibition [7] [%] | inhibition [8] [%] | inhibition [9] [%] | inhibition [10] [%] | inhibition [11] [%] | inhibition [12] [%] | Compound |
| --- | --- | --- | --- | --- | --- | --- | --- | --- | --- | --- | --- | --- |
| < 50 | < 50 | 99 | < 50 | < 50 | < 50 | 97 | < 50 | < 50 | < 50 | < 50 | < 50 | O[C@H]1CC[C@H](Nc2nccc(-n3ncc4ccccc43)n2)CC1 |
| < 50 | < 50 | 91 | < 50 | < 50 | < 50 | 95 | < 50 | < 50 | < 50 | < 50 | < 50 | O[C@H]1CC[C@H](Nc2nccc(-n3ccc4ccccc43)n2)CC1 |
|  |  | > 85 |  |  |  | > 85 |  |  |  |  |  | CS(=O)(=O)CCCOc1cccc2c1ccn2-c1ccnc(N[C@H]2CC[C@H](C(=O)N3CCC(O)CC3)CC2)n1 |
| < 50 |  | 97 | < 50 | < 50 |  |  | < 50 | < 50 | 79 |  |  | O[C@H]1CC[C@H](Nc2nccc(-c3n[nH]c4ccccc34)n2)CC1 |
| < 50 | < 50 | 100 | < 50 | < 50 | 96 | 100 | < 50 | < 50 | < 50 | < 50 | 79 | O[C@H]1CC[C@H](Nc2nccc(-n3nnc4ccccc43)n2)CC1 |
